Publication PMC6601336 (ACS chemical biology, 2019)
Changes are numbered by the printed parent chain.

Tests used:
[1] = molecular target: T1, WT LasR (Pseudomonas aeruginosa, UniProt P25084); experiment: Pyocyanin assay, ΔlasI strain with WT LasR; type: cell-based, Pseudomonas aeruginosa PA14; details: 10 μM
T1 sequence (P25084 1-239): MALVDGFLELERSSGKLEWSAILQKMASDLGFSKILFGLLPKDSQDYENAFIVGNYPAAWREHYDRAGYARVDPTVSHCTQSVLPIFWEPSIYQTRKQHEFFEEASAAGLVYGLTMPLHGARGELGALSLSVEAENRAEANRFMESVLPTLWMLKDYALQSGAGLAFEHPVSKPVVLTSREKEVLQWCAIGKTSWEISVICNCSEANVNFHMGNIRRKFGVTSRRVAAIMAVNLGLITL
Outline: (§1)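 Overnight LB cultures of PA14 lasI (WT lasR) or lasI lasR T75V/Y93F/A127W were grown at 37°C, diluted (100 μL into 3 mL LB) and shaken 8 h at 37°C. They were then diluted 2 μL into 2 mL LB with DMSO or compound and shaken 17 h at 37°C. OD600 was read, then supernatant OD695 after centrifugation. Pyocyanin = OD695/OD600. n=3, SEM.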

[2] = molecular target: T2, WT LasR LBD (Pseudomonas aeruginosa, UniProt P25084); experiment: Protein solubility assay, WT LasR LBD produced in E. coli; type: cell-based; details: 10 μM compound
T2 sequence (P25084 1-173 limits assumed): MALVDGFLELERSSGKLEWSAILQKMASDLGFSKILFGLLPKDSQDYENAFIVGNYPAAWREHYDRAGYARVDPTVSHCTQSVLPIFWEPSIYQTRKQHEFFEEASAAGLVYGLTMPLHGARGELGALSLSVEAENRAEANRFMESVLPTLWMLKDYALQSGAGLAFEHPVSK
Outline: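 E. coli BL21(DE3) with plasmid-borne 6xHis-WT LasR LBD were grown overnight, diluted 1:500 in LB with ampicillin and grown to OD600 0.5. Cells were induced with 1 mM IPTG plus test compound at 10 μM final, then shaken 4 h at 25°C or 37°C. Whole-cell lysate and soluble fractions were compared by band intensity. Fraction soluble = soluble band / whole-cell lysate band.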

[3] = molecular target: T3, LasR LBD (Pseudomonas aeruginosa, UniProt P25084); experiment: Thermal shift assay, LasR LBD:BB0126; type: binding
T3 sequence (P25084 1-173 limits assumed): T2 sequence (P25084 1-173 limits assumed)
Outline: (§2)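 6xHis-LasR LBD (WT or T75V/Y93F/A127W) was expressed in E. coli BL21(DE3) with 1 mM IPTG and 100 μM ligand (4 h, 25°C), then purified by Ni-NTA and size exclusion. Ligand-bound protein at 5 μM in 20 mM Tris-HCl pH 8, 200 mM NaCl, 1 mM DTT, with DMSO or 10 μM ligand, stood 15 min at room temperature. SYPRO Orange was added just before the run. Heating from 25 to 99°C at 0.05°C/s; fluorescence on ROX setting.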

[4] = molecular target: T4, LasR LBD T75V/Y93F/A127W (Pseudomonas aeruginosa, UniProt P25084, A127W/T75V/Y93F); experiment: Thermal shift assay, LasR LBD T75V/Y93F/A127W:BB0126; type: binding; details: for effect of excess ligand on Tm: LasR LBD T75V/Y93F/A127W:BB0126 with 10 μM excess ligand
T4 sequence (P25084 1-173 T75V/Y93F/A127W limits assumed): T2 sequence (P25084 1-173 limits assumed) with T75V, Y93F, A127W
Outline: as §2

[5] = molecular target: T1, WT LasR; experiment: E. coli lasB-lux reporter assay, WT LasR; type: cell-based
[6] = molecular target: T5, LasR T75V (Pseudomonas aeruginosa, UniProt P25084, T75V); experiment: E. coli lasB-lux reporter assay, LasR T75V; type: cell-based
T5 sequence (P25084 1-239 T75V): T1 sequence (P25084 1-239) with T75V

[7] = molecular target: T6, LasR Y93F (Pseudomonas aeruginosa, UniProt P25084, Y93F); experiment: E. coli lasB-lux reporter assay, LasR Y93F; type: cell-based
T6 sequence (P25084 1-239 Y93F): T1 sequence (P25084 1-239) with Y93F

[8] = molecular target: T7, LasR T75V/Y93F (Pseudomonas aeruginosa, UniProt P25084, T75V/Y93F); experiment: E. coli lasB-lux reporter assay, LasR T75V/Y93F; type: cell-based
T7 sequence (P25084 1-239 T75V/Y93F): T1 sequence (P25084 1-239) with T75V, Y93F

[9] = molecular target: T8, LasR T75V/A127W (Pseudomonas aeruginosa, UniProt P25084, A127W/T75V); experiment: E. coli lasB-lux reporter assay, LasR T75V/A127W; type: cell-based
T8 sequence (P25084 1-239 T75V/A127W): T1 sequence (P25084 1-239) with T75V, A127W

[10] = molecular target: T9, LasR Y93F/A127W (Pseudomonas aeruginosa, UniProt P25084, A127W/Y93F); experiment: E. coli lasB-lux reporter assay, LasR Y93F/A127W; type: cell-based
T9 sequence (P25084 1-239 Y93F/A127W): T1 sequence (P25084 1-239) with Y93F, A127W

[11] = molecular target: T10, LasR T75V/Y93F/A127W (Pseudomonas aeruginosa, UniProt P25084, A127W/T75V/Y93F); experiment: E. coli lasB-lux reporter assay, LasR T75V/Y93F/A127W; type: cell-based
T10 sequence (P25084 1-239 T75V/Y93F/A127W): T1 sequence (P25084 1-239) with T75V, Y93F, A127W

[12] = molecular target: T1, WT LasR; experiment: P. aeruginosa PA14 rhlA-mNG reporter assay, WT lasR; type: cell-based, Pseudomonas aeruginosa PA14; details: ΔlasI P. aeruginosa PA14, 10 μM
Outline: (§3)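 P. aeruginosa PA14 lasI strains carried WT or T75V/Y93F/A127W lasR at the native chromosomal locus and a chromosomal prhlA-mNG fusion. Overnight cultures were diluted 1:1000 in LB with test compound at 10 μM and grown at 37°C for 8 h. Cells were pelleted and resuspended in PBS. Fluorescence was read at ex 485/em 535 nm, with A600 measured in parallel. n=3, SEM; multiple t-tests.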

[13] = molecular target: T10, LasR T75V/Y93F/A127W; experiment: P. aeruginosa PA14 rhlA-mNG reporter assay, lasR T75V/Y93F/A127W; type: cell-based, Pseudomonas aeruginosa PA14; details: ΔlasI P. aeruginosa PA14, 10 μM
Outline: as §3

[14] = molecular target: T10, LasR T75V/Y93F/A127W; experiment: Pyocyanin assay, ΔlasI strain with LasR T75V/Y93F/A127W; type: cell-based, Pseudomonas aeruginosa PA14; details: 10 μM
Outline: as §1

[15] = test system: luciferase; experiment: Off-target inhibition of luciferase in the E. coli lasB-lux reporter strain; type: cell-based; details: high concentrations (>10 μM)
[16] = test system: WT LasR; experiment: E. coli lasB-lux reporter assay, WT LasR; type: cell-based, Pseudomonas aeruginosa; details: LasR T75V, Y93F and A127W single mutations, each relative to WT LasR
[17] = molecular target: T11, LasR R61A (Pseudomonas aeruginosa, UniProt P25084, R61A); experiment: E. coli lasB-lux reporter assay, LasR R61A; type: cell-based
T11 sequence (P25084 1-239 R61A): T1 sequence (P25084 1-239) with R61A

Compound	pyocyanin production [1]	soluble WT LasR LBD ([2]; induction at 25°C)	effect of excess ligand on Tm [4]	EC50 [5] [nM]	EC50 [6] [nM]	EC50 [8] [nM]	EC50 [9] [nM]	EC50 [11] [nM]	activation of prhlA-mNG [12]	activation of prhlA-mNG [13]	pyocyanin production [14]	off-target inhibition of luciferase [15]	further results
CCCCCCCCCC(=O)CC(=O)N[C@H]1CCOC1=O [3OC12HSL, N-3-oxo-dodecanoyl-L-homoserine lactone, reference compound]	induced pyocyanin production	yielded soluble WT LasR LBD	had no effect	–	–	–	–	–	–	–	–	–	stabilization by exogenous ligand ([3]; LasR LBD:BB0126 with 10 μM exogenous 3OC12HSL): highly effective at binding to and stabilizing the LasR LBD
O=C(CCCOc1cccc(Br)c1)N[C@H]1C[C@@H]2C[C@@H]2C1=O (relative stereo) [BB0020, 4-(3-bromophenoxy)-N-(rel-(1S,3S,5S)-2-oxobicyclo[3.1.0]hexan-3-yl)butanamide]	activated both LasR alleles equally	yielded soluble WT LasR LBD	–	6	15	20	20	20	activated prhlA-mNG	activated the reporter	activated both LasR alleles equally	caused off-target inhibition of luciferase	EC50 [7]: 15 nM; EC50 [10]: 100 nM
CS(=O)(=O)c1cccc(OCCCC(=O)N[C@H]2C[C@@H]3C[C@@H]3C2=O)c1 (relative stereo) [BB0126, 4-(3-(methylsulfonyl)phenoxy)-N-(rel-(1S,3S,5S)-2-oxobicyclo[3.1.0]hexan-3-yl)butanamide]	–	yielded soluble WT LasR LBD	further enhanced the Tm	> 3100	1500	600	50	50	not in response to BB0126	activated the reporter	responded to BB0126	caused off-target inhibition of luciferase	fold lower EC50 with the mutations [16]: 2-to 6 fold; EC50 [17]: > 10000 nM; soluble WT LasR LBD ([2]; induction at 37°C): significantly less soluble; melting temperature peak ([3]; LasR LBD:BB0126 in the presence of excess BB0126 (10 μM)): 49.9 °C; thermal stability of the complex ([3]; LasR LBD:BB0126 without additional ligand): unstable above room temperature; Tm ([4]; LasR LBD T75V/Y93F/A127W:BB0126 without additional ligand): 46.8 °C
